In article PMC9279635 (Acta Pharmaceutica Sinica. B, 2021):
Where two headings read alike, the source gives them in different places. Each block holds one compound with its values, some of them ahead of it.

What was measured:
DDR1 = DDR1 (Homo sapiens, UniProt Q08345); assay: ELISA kinase assay, DDR1; format: biochemical
DDR2 = biological target: T1, DDR2 (Homo sapiens, UniProt Q16832); assay: ELISA kinase assay, DDR2; format: biochemical
T1 sequence (Q16832 22-855): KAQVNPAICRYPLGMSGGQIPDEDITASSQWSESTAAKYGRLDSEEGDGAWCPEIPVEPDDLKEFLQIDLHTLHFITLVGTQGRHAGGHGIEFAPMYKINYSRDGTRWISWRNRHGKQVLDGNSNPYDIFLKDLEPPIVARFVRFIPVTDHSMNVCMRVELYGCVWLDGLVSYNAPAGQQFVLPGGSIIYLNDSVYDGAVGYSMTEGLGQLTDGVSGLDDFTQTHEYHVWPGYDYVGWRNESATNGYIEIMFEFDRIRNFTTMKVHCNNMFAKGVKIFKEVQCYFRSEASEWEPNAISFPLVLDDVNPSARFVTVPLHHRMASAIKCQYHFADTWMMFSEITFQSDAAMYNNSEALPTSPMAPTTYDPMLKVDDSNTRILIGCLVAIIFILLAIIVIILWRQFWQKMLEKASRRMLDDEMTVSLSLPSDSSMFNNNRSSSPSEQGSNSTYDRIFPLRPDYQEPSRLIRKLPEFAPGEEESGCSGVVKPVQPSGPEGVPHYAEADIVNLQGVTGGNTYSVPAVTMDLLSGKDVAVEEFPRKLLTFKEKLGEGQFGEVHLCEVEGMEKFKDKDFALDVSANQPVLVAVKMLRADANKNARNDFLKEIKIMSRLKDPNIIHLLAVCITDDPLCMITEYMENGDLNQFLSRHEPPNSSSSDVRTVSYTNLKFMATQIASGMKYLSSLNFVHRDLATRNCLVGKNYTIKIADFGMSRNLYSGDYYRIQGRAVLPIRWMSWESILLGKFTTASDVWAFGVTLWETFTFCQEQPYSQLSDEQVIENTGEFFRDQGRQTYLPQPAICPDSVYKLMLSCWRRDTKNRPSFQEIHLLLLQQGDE

[1] = tested on: DDR2 phosphorylation in MRC-5; assay: DDR2 phosphorylation in TGF-β stimulated MRC-5; format: cell-based; details: 1 μmol/L, MRC-5, 24 h TGF-β stimulation
Procedure, shortened: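 Confluent MRC-5 fibroblasts are stimulated with TGF-β (5 ng/mL) and treated with a range of test compound concentrations for 24 h. Western blots are probed for phospho-DDR2, fibronectin, α-SMA, with GAPDH as loading control.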

Flt-3 = biological target: T2, Flt-3 (Homo sapiens, UniProt P36888); assay: ELISA kinase assay, Flt-3; format: biochemical; details: for inhibition at 0.1 µM: read-out: Flt-3 inhibition@100 nmol/L
T2 sequence (P36888 27-993): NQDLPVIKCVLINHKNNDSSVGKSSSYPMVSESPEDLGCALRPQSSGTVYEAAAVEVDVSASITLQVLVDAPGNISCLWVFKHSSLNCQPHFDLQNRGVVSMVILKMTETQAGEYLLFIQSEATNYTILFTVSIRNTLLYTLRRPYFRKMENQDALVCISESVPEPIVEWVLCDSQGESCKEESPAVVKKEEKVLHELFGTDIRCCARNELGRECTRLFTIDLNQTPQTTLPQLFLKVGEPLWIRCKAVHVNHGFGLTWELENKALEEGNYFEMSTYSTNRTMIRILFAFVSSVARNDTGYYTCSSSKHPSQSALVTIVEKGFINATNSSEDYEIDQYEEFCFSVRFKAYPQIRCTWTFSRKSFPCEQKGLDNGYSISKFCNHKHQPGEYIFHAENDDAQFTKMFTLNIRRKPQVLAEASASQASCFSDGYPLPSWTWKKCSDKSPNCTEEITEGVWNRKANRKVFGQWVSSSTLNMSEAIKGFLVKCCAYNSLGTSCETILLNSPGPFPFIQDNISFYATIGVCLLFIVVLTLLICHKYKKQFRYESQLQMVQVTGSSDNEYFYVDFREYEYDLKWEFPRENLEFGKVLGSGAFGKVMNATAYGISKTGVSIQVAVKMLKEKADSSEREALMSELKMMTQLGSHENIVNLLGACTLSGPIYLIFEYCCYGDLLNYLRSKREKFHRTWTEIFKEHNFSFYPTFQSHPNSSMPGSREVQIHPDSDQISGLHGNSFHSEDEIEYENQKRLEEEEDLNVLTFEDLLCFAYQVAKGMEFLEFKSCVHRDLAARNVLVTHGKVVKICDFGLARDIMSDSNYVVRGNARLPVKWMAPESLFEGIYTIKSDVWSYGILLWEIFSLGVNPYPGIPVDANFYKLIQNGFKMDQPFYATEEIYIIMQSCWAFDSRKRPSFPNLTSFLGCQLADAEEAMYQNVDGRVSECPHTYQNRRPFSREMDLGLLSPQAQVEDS

RET = RET (Homo sapiens, UniProt P07949); assay: ELISA kinase assay, RET; format: biochemical; details: for inhibition at 0.1 µM: read-out: RET inhibition @100 nmol/L
ABL = ABL (Homo sapiens, UniProt P00519); assay: Kinase selectivity test, ABL; format: biochemical; details: 10 nmol/L
KDR = KDR (Homo sapiens, UniProt P35968); assay: ELISA kinase assay, KDR; format: biochemical; details: for inhibition at 0.1 µM: read-out: KDR inhibition @100 nmol/L
[2] = tested on: bleomycin-induced pulmonary fibrosis; assay: BLM induced mouse lung fibrosis; format: in vivo, mice (C57BL/6)
Procedure, shortened: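 Bleomycin (1.7 U/kg) or saline is given intratracheally to mice. After 7 days, test compound is dosed once daily for 21 days (n = 6–9/group). Body weight is tracked over the period. On day 21, lung sections are stained with H&E, F4/80, Masson and COL-1, and H&E and Masson sections are scored. Data are mean ± SEM, analysed by one-way ANOVA with Fisher's LSD.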

[3] = DDR2 IC50, two separate experiments

KDR, sequence (P35968 20-1356): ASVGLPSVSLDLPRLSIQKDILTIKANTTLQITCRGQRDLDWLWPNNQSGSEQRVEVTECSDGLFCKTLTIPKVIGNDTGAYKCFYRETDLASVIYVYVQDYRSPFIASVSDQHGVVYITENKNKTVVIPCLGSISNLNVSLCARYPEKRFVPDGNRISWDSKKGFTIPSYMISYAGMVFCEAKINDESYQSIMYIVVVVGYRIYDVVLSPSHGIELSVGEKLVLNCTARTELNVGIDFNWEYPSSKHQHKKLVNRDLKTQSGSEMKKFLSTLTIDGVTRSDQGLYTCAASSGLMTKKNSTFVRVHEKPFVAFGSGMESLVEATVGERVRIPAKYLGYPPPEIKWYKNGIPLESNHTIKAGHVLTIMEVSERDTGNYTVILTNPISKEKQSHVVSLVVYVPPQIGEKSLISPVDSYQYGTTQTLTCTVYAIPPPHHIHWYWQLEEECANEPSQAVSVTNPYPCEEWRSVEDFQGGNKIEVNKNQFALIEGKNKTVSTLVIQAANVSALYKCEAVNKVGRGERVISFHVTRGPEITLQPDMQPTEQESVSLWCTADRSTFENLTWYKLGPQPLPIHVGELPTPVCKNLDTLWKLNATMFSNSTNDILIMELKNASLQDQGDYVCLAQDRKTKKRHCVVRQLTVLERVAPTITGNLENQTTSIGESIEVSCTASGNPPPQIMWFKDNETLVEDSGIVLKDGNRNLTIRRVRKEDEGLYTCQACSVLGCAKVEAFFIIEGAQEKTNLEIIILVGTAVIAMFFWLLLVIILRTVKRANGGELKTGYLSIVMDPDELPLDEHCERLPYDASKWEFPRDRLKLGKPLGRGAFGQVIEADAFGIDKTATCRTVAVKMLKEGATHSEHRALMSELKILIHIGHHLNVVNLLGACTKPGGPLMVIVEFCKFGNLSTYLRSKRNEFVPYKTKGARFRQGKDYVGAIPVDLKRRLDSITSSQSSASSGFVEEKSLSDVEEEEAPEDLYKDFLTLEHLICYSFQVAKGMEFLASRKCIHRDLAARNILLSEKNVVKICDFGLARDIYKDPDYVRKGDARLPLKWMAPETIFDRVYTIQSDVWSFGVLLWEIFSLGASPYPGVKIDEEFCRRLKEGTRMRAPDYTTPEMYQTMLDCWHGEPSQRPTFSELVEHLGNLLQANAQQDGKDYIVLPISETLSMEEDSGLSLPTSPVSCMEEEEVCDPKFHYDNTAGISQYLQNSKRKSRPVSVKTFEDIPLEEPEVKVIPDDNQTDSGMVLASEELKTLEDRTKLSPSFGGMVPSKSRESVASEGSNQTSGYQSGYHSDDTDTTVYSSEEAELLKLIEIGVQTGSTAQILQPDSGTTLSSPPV
RET, sequence (P07949 29-1114): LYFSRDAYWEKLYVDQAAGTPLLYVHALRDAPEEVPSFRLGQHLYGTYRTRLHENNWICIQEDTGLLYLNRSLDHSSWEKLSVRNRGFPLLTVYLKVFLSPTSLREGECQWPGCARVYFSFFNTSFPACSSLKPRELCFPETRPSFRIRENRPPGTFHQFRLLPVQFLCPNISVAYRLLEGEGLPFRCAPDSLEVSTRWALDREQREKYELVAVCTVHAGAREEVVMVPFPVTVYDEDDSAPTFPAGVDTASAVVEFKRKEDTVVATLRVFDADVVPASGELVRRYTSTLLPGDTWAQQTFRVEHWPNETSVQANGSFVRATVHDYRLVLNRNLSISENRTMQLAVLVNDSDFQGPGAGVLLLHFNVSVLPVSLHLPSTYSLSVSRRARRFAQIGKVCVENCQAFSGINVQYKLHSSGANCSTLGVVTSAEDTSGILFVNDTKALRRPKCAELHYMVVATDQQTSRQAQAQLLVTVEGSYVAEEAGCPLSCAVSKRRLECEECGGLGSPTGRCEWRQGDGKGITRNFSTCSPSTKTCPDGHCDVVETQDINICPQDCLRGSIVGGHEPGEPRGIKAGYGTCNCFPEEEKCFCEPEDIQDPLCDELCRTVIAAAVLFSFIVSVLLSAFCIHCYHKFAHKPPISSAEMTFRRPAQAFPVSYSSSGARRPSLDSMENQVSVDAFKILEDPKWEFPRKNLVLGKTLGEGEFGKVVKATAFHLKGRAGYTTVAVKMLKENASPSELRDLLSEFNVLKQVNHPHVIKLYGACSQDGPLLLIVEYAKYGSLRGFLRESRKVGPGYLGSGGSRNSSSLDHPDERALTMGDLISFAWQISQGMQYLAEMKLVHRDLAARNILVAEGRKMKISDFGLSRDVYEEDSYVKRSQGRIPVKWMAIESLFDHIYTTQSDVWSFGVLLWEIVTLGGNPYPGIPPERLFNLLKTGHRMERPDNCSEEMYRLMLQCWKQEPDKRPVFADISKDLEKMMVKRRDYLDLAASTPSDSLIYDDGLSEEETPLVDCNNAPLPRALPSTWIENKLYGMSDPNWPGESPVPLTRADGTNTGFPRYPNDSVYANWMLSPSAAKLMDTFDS
DDR1, sequence (Q08345 19-913): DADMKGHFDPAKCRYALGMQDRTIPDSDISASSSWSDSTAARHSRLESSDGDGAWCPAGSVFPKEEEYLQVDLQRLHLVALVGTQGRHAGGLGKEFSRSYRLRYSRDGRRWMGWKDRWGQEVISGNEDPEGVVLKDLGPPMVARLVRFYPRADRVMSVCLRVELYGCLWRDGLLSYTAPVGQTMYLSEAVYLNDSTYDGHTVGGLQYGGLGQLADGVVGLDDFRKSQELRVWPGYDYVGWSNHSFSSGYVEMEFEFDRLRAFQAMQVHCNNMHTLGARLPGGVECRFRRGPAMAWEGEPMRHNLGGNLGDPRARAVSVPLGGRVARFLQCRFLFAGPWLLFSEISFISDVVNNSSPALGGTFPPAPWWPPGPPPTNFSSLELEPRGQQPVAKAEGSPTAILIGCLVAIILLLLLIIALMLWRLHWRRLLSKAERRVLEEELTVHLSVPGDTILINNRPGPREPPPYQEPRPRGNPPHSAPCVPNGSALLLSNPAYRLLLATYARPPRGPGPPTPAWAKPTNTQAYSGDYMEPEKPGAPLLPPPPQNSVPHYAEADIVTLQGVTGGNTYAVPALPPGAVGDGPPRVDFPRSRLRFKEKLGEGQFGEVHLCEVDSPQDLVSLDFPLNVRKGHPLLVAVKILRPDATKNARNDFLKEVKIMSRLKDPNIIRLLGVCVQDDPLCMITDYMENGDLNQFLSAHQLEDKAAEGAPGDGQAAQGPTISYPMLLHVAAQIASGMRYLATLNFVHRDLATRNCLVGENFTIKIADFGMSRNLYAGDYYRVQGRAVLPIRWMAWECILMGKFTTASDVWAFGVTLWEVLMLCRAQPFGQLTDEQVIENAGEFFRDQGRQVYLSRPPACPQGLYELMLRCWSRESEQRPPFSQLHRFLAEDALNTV
ABL, sequence (P00519 whole entry): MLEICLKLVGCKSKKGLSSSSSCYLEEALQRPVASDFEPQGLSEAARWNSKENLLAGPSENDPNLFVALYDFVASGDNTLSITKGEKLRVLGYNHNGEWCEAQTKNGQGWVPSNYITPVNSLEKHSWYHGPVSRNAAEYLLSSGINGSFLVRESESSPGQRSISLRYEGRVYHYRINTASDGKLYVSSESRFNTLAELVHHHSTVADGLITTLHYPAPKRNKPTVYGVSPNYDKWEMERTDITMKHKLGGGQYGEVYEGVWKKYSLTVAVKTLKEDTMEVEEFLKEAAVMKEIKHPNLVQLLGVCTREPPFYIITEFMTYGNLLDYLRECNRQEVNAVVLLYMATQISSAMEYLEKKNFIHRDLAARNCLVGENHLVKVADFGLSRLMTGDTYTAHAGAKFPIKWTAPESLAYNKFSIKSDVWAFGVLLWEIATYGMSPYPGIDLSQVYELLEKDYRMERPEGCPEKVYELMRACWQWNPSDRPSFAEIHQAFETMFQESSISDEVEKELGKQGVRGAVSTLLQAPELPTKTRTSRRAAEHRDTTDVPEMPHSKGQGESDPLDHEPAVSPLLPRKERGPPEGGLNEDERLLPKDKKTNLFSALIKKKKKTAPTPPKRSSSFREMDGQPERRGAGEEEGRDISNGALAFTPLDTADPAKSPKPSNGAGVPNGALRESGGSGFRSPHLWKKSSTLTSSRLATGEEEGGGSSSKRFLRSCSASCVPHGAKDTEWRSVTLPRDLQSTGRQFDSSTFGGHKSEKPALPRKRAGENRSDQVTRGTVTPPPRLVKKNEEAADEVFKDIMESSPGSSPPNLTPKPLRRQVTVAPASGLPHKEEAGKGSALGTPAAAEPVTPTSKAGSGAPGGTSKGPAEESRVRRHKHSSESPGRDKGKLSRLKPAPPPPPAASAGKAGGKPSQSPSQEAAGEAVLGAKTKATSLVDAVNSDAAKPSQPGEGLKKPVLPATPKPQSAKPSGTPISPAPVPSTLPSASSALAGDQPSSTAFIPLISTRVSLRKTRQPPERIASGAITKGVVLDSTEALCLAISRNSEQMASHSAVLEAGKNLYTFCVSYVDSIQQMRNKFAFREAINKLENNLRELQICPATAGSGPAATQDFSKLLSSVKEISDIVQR

- IC50 (DDR1): 9.74 nM
Compound: Cc1ccc(C(=O)Nc2cccc(C(F)(F)F)c2)cc1-c1ccc2cn[nH]c2c1 [Compound 7, 3-(1H-Indazol-6-yl)-4-methyl-N-(3-(trifluoromethyl)phenyl)benzamide]

- IC50 (DDR2; [3]): 2.8 ± 0.5 nM
- IC50 (DDR1): 13.8 nM
Compound: Cc1ccc(C(=O)Nc2cccc(C(F)(F)F)c2)cc1-c1ccc2nc(Nc3cnn(C4CC4)c3)ncc2c1 [Compound 24, 3-(2-((1-Cyclopropyl-1H-pyrazol-4-yl)amino)quinazolin-6-yl)-4-methyl-N-(3-(trifluoromethyl)phenyl)benzamide]
- inhibition of DDR2 phosphorylation [1]: high inhibitory activity

- inhibition at 0.1 µM (Flt-3): 61.8%
- IC50 (DDR2; [3]): 4.1 ± 0.7 nM
- inhibition at 0.1 µM (RET): 77.1%
Compound: CCc1ccc(C(=O)Nc2cccc(C(F)(F)F)c2)cc1-c1ccc2nc(Nc3cnn(C)c3)ncc2c1 [Compound 32, 4-Ethyl-3-(2-((1-methyl-1H-pyrazol-4-yl)amino)quinazolin-6-yl)-N-(3-(trifluoromethyl)phenyl)benzamide]

- inhibition at 0.1 µM (Flt-3): 59.7%
- IC50 (DDR2; [3]): 2.3 ± 0.5 nM
- inhibition at 0.1 µM (RET): 41.3%
Compound: COc1ccc(C(=O)Nc2cccc(C(F)(F)F)c2)cc1-c1ccc2nc(Nc3cnn(C)c3)ncc2c1 [Compound 33, 4-Methoxy-3-(2-((1-methyl-1H-pyrazol-4-yl)amino)quinazolin-6-yl)-N-(3-(trifluoromethyl)phenyl)benzamide]

- inhibition at 0.1 µM (Flt-3): 0%
- IC50 (DDR1): 16 nM
- ABL inhibition ratio (ABL): over 50%
- KDR inhibition ratio (KDR; 10 nmol/L): over 50%
- inhibition at 0.1 µM (KDR): 100%
Compound: O=C(Nc1cccc(C(F)(F)F)c1)c1ccc(C2CC2)c(-c2ccc3nc(Nc4cnn(C5CC5)c4)ncc3c2)c1 [Compound 36, 4-Cyclopropyl-3-(2-((1-cyclopropyl-1H-pyrazol-4-yl)amino)quinazolin-6-yl)-N-(3-(trifluoromethyl)phenyl)benzamide]
- inhibition of DDR2 phosphorylation [1]: high inhibitory activity

- inhibition at 0.1 µM (KDR): 89.3%
Compound: Cc1ccc(NC(=O)Nc2cccc(C(F)(F)F)c2)cc1-c1ccc2nc(Nc3cnn(C)c3)ncc2c1 [Compound 37, 1-(4-Methyl-3-(2-((1-methyl-1H-pyrazol-4-yl)amino)quinazolin-6-yl)phenyl)-3-(3-(trifluoromethyl)phenyl)urea]

- inhibition at 0.1 µM (KDR): 94%
Compound: Cc1ccc(C(=O)NCc2cccc(C(F)(F)F)c2)cc1-c1ccc2nc(Nc3cnn(C)c3)ncc2c1 [Compound 38, 4-Methyl-3-(2-((1-methyl-1H-pyrazol-4-yl)amino)quinazolin-6-yl)-N-(3-(trifluoromethyl)benzyl)benzamide]

- inhibition at 0.1 µM (KDR): 70.2%
Compound: Cc1ccc(NC(=O)C(C)c2cccc(C(F)(F)F)c2)cc1-c1ccc2nc(Nc3cnn(C)c3)ncc2c1 (stereo not drawn) [Compound 39, N-(4-Methyl-3-(2-((1-methyl-1H-pyrazol-4-yl)amino)quinazolin-6-yl)phenyl)-2-(3-(trifluoromethyl)phenyl)propanamide]

- IC50 (DDR2; [3]): 4.3 ± 1 nM
- inhibition at 0.1 µM (KDR): 26.9%
Compound: Cc1ccc(C(C)NC(=O)c2cccc(C(F)(F)F)c2)cc1-c1ccc2nc(Nc3cnn(C4CC4)c3)ncc2c1 (stereo not drawn) [Compound 43, N-(1-(3-(2-((1-Cyclopropyl-1H-pyrazol-4-yl)amino)quinazolin-6-yl)-4-methylphenyl)ethyl)-3-(trifluoromethyl)benzamide]

Compound: COC(=O)c1ccc2c(c1)NC(=O)/C2=C(\Nc1ccc(N(C)C(=O)CN2CCN(C)CC2)cc1)c1ccccc1 [nintedanib]
- weight of mice at the end of the treatment ([2]; 60 mg/kg once daily): 24.54 ± 2.09 g
- weight recovery ratio ([2]; BLM mice, 60 mg/kg): 12.93%
- Masson score ([2]; BLM mice, 60 mg/kg, vehicle 2.67 ± 0.57, scale 1–4): 1.89 ± 0.55

- Flt-3 inhibition @10 nmol/L (Flt-3; 10 nmol/L): 93.8%
- IC50 (DDR2; read-out: DDR2 IC50, two separate experiments): 2.7 ± 0.2 nM
- RET inhibition @10 nmol/L (RET; 10 nmol/L): 91.6%
Compound: N-(3-((3,5-Dimethylpiperazin-1-yl)methyl)-5-(trifluoromethyl)phenyl)-4-methyl-3-(2-((1-methyl-1H-pyrazol-4-yl)amino)quinazolin-6-yl)benzamide [Compound 29]
